Measured values taken from ChEMBL document CHEMBL1136045, “Synthesis, in vitro receptor binding, and in vivo evaluation of fluorescein and carbocyanine peptide-based optical contrast agents” (J Med Chem, 2002).

The molecules below were run against Gastrin-releasing peptide receptor (Rattus norvegicus, UniProt P52500) (assay: In vitro binding affinity of [111In]DTPA-[Y4]-bombesin to bombesin receptor in the rat pancreatic acinar cell line, AR42J).
Procedure, shortened: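 Competition binding on AR42-J rat pancreatic acinar cell membranes (~50 μg/well) with the tracer [111In]-DTPA-[P1,Y4]-bombesin and increasing concentrations of cold competitor. Buffer was 50 mM Tris-HCl pH 7.4, 5 mM MgCl2, 0.2 mg/mL BSA. Incubation 90 min at room temperature, then filtration and washing. Bound radioactivity was gamma-counted, and IC50 came from a four-parameter fit.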

Sequence of Gastrin-releasing peptide receptor (P52500 whole entry): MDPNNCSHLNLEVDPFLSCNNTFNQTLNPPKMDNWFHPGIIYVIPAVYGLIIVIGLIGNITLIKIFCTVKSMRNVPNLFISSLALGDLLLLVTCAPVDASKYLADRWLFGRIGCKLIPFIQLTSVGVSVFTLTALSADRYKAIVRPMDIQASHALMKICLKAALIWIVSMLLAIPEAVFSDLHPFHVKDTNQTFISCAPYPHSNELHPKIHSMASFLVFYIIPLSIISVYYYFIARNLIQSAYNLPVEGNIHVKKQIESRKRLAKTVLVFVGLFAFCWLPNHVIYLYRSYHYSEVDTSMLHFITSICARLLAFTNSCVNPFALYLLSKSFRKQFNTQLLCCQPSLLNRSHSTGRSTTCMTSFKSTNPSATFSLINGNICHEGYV

SMILES	IC50
CSCC[C@H](NC(=O)[C@H](CC(C)C)NC(=O)[C@H](Cc1c[nH]cn1)NC(=O)CNC(=O)[C@@H](NC(=O)[C@H](C)NC(=O)[C@H](Cc1c[nH]c2ccccc12)NC(=O)[C@H](CCC(N)=O)NC(=O)CNC(=O)[C@H](CO)NC(=O)CNC(=O)[C@H](CCCCNC(=S)Nc1ccc2c(c1)C(=O)OC21c2ccc(O)cc2Oc2cc(O)ccc21)NC(=S)Nc1ccc2c(c1)C(=O)OC21c2ccc(O)cc2Oc2cc(O)ccc21)C(C)C)C(N)=O	20.5 nM
CSCC[C@H](NC(=O)[C@H](CC(C)C)NC(=O)[C@H](Cc1cnc[nH]1)NC(=O)CNC(=O)[C@@H](NC(=O)[C@H](C)NC(=O)[C@H](Cc1c[nH]c2ccccc12)NC(=O)[C@@H](N)CCC(N)=O)C(C)C)C(N)=O	28.3 nM
CSCC[C@H](NC(=O)[C@H](CC(C)C)NC(=O)[C@H](Cc1c[nH]cn1)NC(=O)CNC(=O)[C@@H](NC(=O)[C@H](C)NC(=O)[C@H](Cc1c[nH]c2ccccc12)NC(=O)[C@H](CCC(N)=O)NC(=O)[C@@H](N)CCCCNC(=O)CN(CCN(CCN(CC(=O)O)CC(=O)O)CC(=O)O)CC(=O)O)C(C)C)C(N)=O	4.8 nM
CSCC[C@H](NC(=O)[C@H](CC(C)C)NC(=O)[C@H](Cc1c[nH]cn1)NC(=O)CNC(=O)[C@@H](NC(=O)[C@H](C)NC(=O)[C@H](Cc1c[nH]c2ccccc12)NC(=O)[C@H](CCC(N)=O)NC(=O)[C@H](CCCCN)NC(=O)CN(CCN(CCN(CC(=O)O)CC(=O)O)CC(=O)O)CC(=O)O)C(C)C)C(N)=O	410 nM
CSCC[C@H](NC(=O)[C@H](CC(C)C)NC(=O)[C@H](Cc1c[nH]cn1)NC(=O)CNC(=O)[C@@H](NC(=O)[C@H](C)NC(=O)[C@H](Cc1c[nH]c2ccccc12)NC(=O)[C@H](CCC(N)=O)NC(=O)CNC(=O)[C@H](CO)NC(=O)CN)C(C)C)C(N)=O	7.6 nM
CSCC[C@H](NC(=O)[C@H](CC(C)C)NC(=O)[C@H](Cc1c[nH]cn1)NC(=O)CNC(=O)[C@@H](NC(=O)[C@H](C)NC(=O)[C@H](Cc1c[nH]c2ccccc12)NC(=O)[C@H](CCC(N)=O)NC(=O)CNC(=O)[C@H](CO)NC(=O)CNC(=O)[C@@H](N)CCCCN)C(C)C)C(N)=O	4.8 nM
CSCC[C@H](NC(=O)[C@H](CC(C)C)NC(=O)[C@H](Cc1c[nH]cn1)NC(=O)CNC(=O)[C@@H](NC(=O)[C@H](C)NC(=O)[C@H](Cc1c[nH]c2ccccc12)NC(=O)[C@H](CCC(N)=O)NC(=O)[C@H](CC(N)=O)NC(=O)CNC(=O)[C@H](Cc1ccc(O)cc1)NC(=O)[C@H](CCCN=C(N)N)NC(=O)[C@H](CCC(N)=O)NC(=O)[C@@H]1CCCN1C(=O)CN(CCN(CCN(CC(=O)O)CC(=O)O)CC(=O)O)CC(=O)O)C(C)C)C(N)=O	4.7 nM
CSCC[C@H](NC(=O)[C@H](CC(C)C)NC(=O)[C@H](Cc1c[nH]cn1)NC(=O)CNC(=O)[C@@H](NC(=O)[C@H](C)NC(=O)[C@H](Cc1c[nH]c2ccccc12)NC(=O)[C@H](CCC(N)=O)NC(=O)[C@H](CCCCNC(=O)CN(CCN(CCN(CC(=O)O)CC(=O)O)CC(=O)O)CC(=O)O)NC(=O)CN(CCN(CCN(CC(=O)O)CC(=O)O)CC(=O)O)CC(=O)O)C(C)C)C(N)=O	240 nM

Next, values leading:

IC50	SMILES
9.5 nM	CSCC[C@H](NC(=O)[C@H](CC(C)C)NC(=O)[C@H](Cc1c[nH]cn1)NC(=O)CNC(=O)[C@@H](NC(=O)[C@H](C)NC(=O)[C@H](Cc1c[nH]c2ccccc12)NC(=O)[C@H](CCC(N)=O)NC(=O)[C@H](CCCCNC(=S)Nc1ccc2c(c1)C(=O)OC21c2ccc(O)cc2Oc2cc(O)ccc21)NC(=S)Nc1ccc2c(c1)C(=O)OC21c2ccc(O)cc2Oc2cc(O)ccc21)C(C)C)C(N)=O
10.5 nM	CSCC[C@H](NC(=O)[C@H](CC(C)C)NC(=O)[C@H](Cc1c[nH]cn1)NC(=O)CNC(=O)[C@@H](NC(=O)[C@H](C)NC(=O)[C@H](Cc1c[nH]c2ccccc12)NC(=O)[C@H](CCC(N)=O)NC(=O)[C@@H](N)CCCCN)C(C)C)C(N)=O
5.7 nM	CSCC[C@H](NC(=O)[C@H](CC(C)C)NC(=O)[C@H](Cc1c[nH]cn1)NC(=O)CNC(=O)[C@@H](NC(=O)[C@H](C)NC(=O)[C@H](Cc1c[nH]c2ccccc12)NC(=O)[C@H](CCC(N)=O)NC(=O)[C@@H](N)CCCCNC(=S)Nc1ccc2c(c1)C(=O)OC21c2ccc(O)cc2Oc2cc(O)ccc21)C(C)C)C(N)=O
15 nM	CSCC[C@H](NC(=O)[C@H](CC(C)C)NC(=O)[C@H](Cc1c[nH]cn1)NC(=O)CNC(=O)[C@@H](NC(=O)[C@H](C)NC(=O)[C@H](Cc1c[nH]c2ccccc12)NC(=O)[C@H](CCC(N)=O)NC(=O)[C@H](CCCCNC(=O)CN1CCN(CC(=O)O)CCN(CC(=O)O)CCN(CC(=O)O)CC1)NC(=S)Nc1ccc2c(c1)C(=O)OC21c2ccc(O)cc2Oc2cc(O)ccc21)C(C)C)C(N)=O
9.6 nM	CSCC[C@H](NC(=O)[C@H](CC(C)C)NC(=O)[C@H](Cc1c[nH]cn1)NC(=O)CNC(=O)[C@@H](NC(=O)[C@H](C)NC(=O)[C@H](Cc1c[nH]c2ccccc12)NC(=O)[C@H](CCC(N)=O)NC(=O)CNC(=O)[C@H](CO)NC(=O)CNC(=O)[C@@H](N)CCCCNC(=S)Nc1ccc2c(c1)C(=O)OC21c2ccc(O)cc2Oc2cc(O)ccc21)C(C)C)C(N)=O
276 nM	CSCC[C@H](NC(=O)[C@H](CC(C)C)NC(=O)[C@H](Cc1c[nH]cn1)NC(=O)CNC(=O)[C@@H](NC(=O)[C@H](C)NC(=O)[C@H](Cc1c[nH]c2ccccc12)NC(=O)[C@H](CCC(N)=O)NC(=O)[C@H](CCCCNC(=S)Nc1ccc2c(c1)C(=O)OC21c2ccc(O)cc2Oc2cc(O)ccc21)NC(=O)CN(CCN(CCN(CC(=O)O)CC(=O)O)CC(=O)O)CC(=O)O)C(C)C)C(N)=O
9.2 nM	CSCC[C@H](NC(=O)[C@H](CC(C)C)NC(=O)[C@H](Cc1c[nH]cn1)NC(=O)CNC(=O)[C@@H](NC(=O)[C@H](C)NC(=O)[C@H](Cc1c[nH]c2ccccc12)NC(=O)[C@H](CCC(N)=O)NC(=O)CNC(=O)[C@H](CO)NC(=O)CNC(=S)Nc1ccc2c(c1)C(=O)OC21c2ccc(O)cc2Oc2cc(O)ccc21)C(C)C)C(N)=O
5.8 nM	CSCC[C@H](NC(=O)[C@H](CC(C)C)NC(=O)[C@H](Cc1c[nH]cn1)NC(=O)CNC(=O)[C@@H](NC(=O)[C@H](C)NC(=O)[C@H](Cc1c[nH]c2ccccc12)NC(=O)[C@H](CCC(N)=O)NC(=O)[C@H](CCCCN)NC(=S)Nc1ccc2c(c1)C(=O)OC21c2ccc(O)cc2Oc2cc(O)ccc21)C(C)C)C(N)=O
3.2 nM	CSCC[C@H](NC(=O)[C@H](CC(C)C)NC(=O)[C@H](Cc1c[nH]cn1)NC(=O)CNC(=O)[C@@H](NC(=O)[C@H](C)NC(=O)[C@H](Cc1c[nH]c2ccccc12)NC(=O)[C@H](CCC(N)=O)NC(=S)Nc1ccc2c(c1)C(=O)OC21c2ccc(O)cc2Oc2cc(O)ccc21)C(C)C)C(N)=O
15.6 nM	CSCC[C@H](NC(=O)[C@H](CC(C)C)NC(=O)[C@H](Cc1c[nH]cn1)NC(=O)CNC(=O)[C@@H](NC(=O)[C@H](C)NC(=O)[C@H](Cc1c[nH]c2ccccc12)NC(=O)[C@H](CCC(N)=O)NC(=O)CNC(=O)[C@H](CO)NC(=O)CNC(=O)[C@H](CCCCN)NC(=S)Nc1ccc2c(c1)C(=O)OC21c2ccc(O)cc2Oc2cc(O)ccc21)C(C)C)C(N)=O
20 nM	CSCC[C@H](NC(=O)[C@H](CC(C)C)NC(=O)[C@H](Cc1c[nH]cn1)NC(=O)CNC(=O)[C@@H](NC(=O)[C@H](C)NC(=O)[C@H](Cc1c[nH]c2ccccc12)NC(=O)[C@H](CCC(N)=O)NC(=O)[C@H](CCCCNC(=O)CN(CCN(CCN(CC(=O)O)CC(=O)O)CC(=O)O)CC(=O)O)NC(=S)Nc1ccc2c(c1)C(=O)OC21c2ccc(O)cc2Oc2cc(O)ccc21)C(C)C)C(N)=O
